Experimental findings from ChEMBL document CHEMBL1629663, “Postantibiotic effects of telavancin against 16 gram-positive organisms” (Antimicrob Agents Chemother, 2009) are described below.

Converted amounts (≈) assume the structure as drawn. Where only a bound is given, the exact number is not on record here.

Common to all, as to assay type: functional
In assay [1] the test system is Staphylococcus aureus. Briefly: Antimicrobial activity against vancomycin-susceptible-, methicillin-resistant Staphylococcus aureus 1130 by microdilution method.
For assay [2], the system named is Streptococcus agalactiae. The assay can be described thus: Antimicrobial activity against Streptococcus agalactiae HMC 5 assessed as time required to induce post antibiotic sub-MIC effect at 0.2 times MIC pre-exposed to Telavancin for 2 hrs by plate counting method. As to conditions: in the assay text read “for 1 hr” for “for 2 hrs”. The method, boiled down:
(§1)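 Mueller-Hinton broth cultures of about 5 × 10^6 CFU/ml were pre-exposed to telavancin at 10× MIC for 1 h at 35°C, then diluted 1:1,000. Telavancin was re-added to final 0.2, 0.3 or 0.4× MIC, alongside a drug-free tube. Viable counts were taken before exposure, after dilution, then every 2 h until McFarland no. 1 turbidity. Duration comes from log10 CFU/ml-versus-time plots; two separate experiments with fresh inocula.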

The test system of assay [3] is Staphylococcus aureus. The assay can be described thus: Antimicrobial activity against vancomycin-intermediate-, methicillin-resistant Staphylococcus aureus 1287 assessed as time required to induce sub-MIC effect at 0.4 times MIC […] by plate counting method. The method, boiled down:
(§2)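 SME, viable plate count method: no prior drug exposure. About 5 × 10^6 CFU/ml in Mueller-Hinton broth at 35°C received 0.2, 0.3 or 0.4× MIC, alongside a drug-free tube. Counts were taken at the start, then every 2 h until McFarland no. 1 turbidity, as log10 CFU/ml against time. Two separate experiments, each with a new inoculum.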

The subject of assay [4] is Staphylococcus aureus. Briefly: Antimicrobial activity against vancomycin-susceptible-, methicillin-resistant Staphylococcus aureus ATCC 33591 assessed as time required to induce post antibiotic sub-MIC effect at 0.2 times MIC pre-exposed to Telavancin […] by plate counting method. The method, boiled down: (§3)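 After 1 h preexposure to 10× MIC at 35°C and 1:1,000 dilution, cultures were split, and drug was re-added to final 0.2, 0.3 or 0.4× MIC, with a drug-free tube. Viable counts were taken every 2 h until McFarland 1 turbidity. Duration was derived from log10 CFU/ml versus time curves. Two experiments were run, each with a new inoculum.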

The subject of assay [5] is Staphylococcus aureus. The assay can be described thus: Antimicrobial activity against vancomycin-susceptible-, methicillin-resistant Staphylococcus aureus 1130 assessed as time required to induce post antibiotic sub-MIC effect at 0.3 times MIC […] by plate counting method. Summed up:
as §3

Assay [6] has as its system Streptococcus agalactiae. The assay can be described thus: Antimicrobial activity against Streptococcus agalactiae HMC 5 assessed as time required to induce post antibiotic sub-MIC effect at 0.4 times MIC […] by plate counting method. The method, boiled down: as §1
The test system of the next assay is Streptococcus pyogenes. Briefly: Antimicrobial activity against Streptococcus pyogenes HMC 414 assessed as post-antibiotic effect at 10 times MIC pre-exposed to Telavancin for 1 hr by plate counting method. The method, boiled down: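 Organisms were suspended in Mueller-Hinton broth from overnight blood agar colonies at about 5 × 10^6 CFU/ml. Cultures were exposed to telavancin at 10× MIC for 1 h at 35°C in a shaking water bath, then diluted 1:1,000 to remove the drug, with an untreated growth control. Viable counts were taken before exposure, at 0 h, then every 2 h until McFarland no. 1 turbidity. PAE = T − C, the time to a 1 log10 rise. Two experiments.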

Assay [7] deals with Enterococcus faecalis. The assay can be described thus: Antimicrobial activity against Enterococcus faecalis HMC 571 assessed as time required to induce post antibiotic sub-MIC effect at 0.4 times MIC […] by plate counting method. The method, boiled down: (§4)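 PAE was first induced with 10× MIC for 1 h at 35°C (inoculum about 5 × 10^6 CFU/ml, Mueller-Hinton broth) and ended by 1:1,000 dilution. Cultures were then split and given 0.2, 0.3 or 0.4× MIC, with one tube left without drug. Viable counts were taken before exposure, after dilution, then every 2 h until McFarland no. 1 turbidity. Two separate experiments, each with a new inoculum.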

The next assay relates to Enterococcus faecium. Briefly: Antimicrobial activity against Enterococcus faecium HMC 588 assessed as time required to induce sub-MIC effect at 0.3 times MIC exposed for 2 hrs by plate counting method. Summed up:
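Unexposed Mueller-Hinton broth cultures (about 5 × 10^6 CFU/ml, 35°C) were handled as in the PA-SME set but without the 10× MIC pre-exposure. They were diluted 1:1,000, then given telavancin at final 0.2, 0.3 or 0.4× MIC, with a drug-free control. Viable counts were taken every 2 h until McFarland no. 1 turbidity. Effect duration comes from log10 CFU/ml-time plots; two separate experiments with new inocula.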

Assay [8] has as its system Staphylococcus aureus. The assay can be described thus: Antimicrobial activity against vancomycin-susceptible-, methicillin-resistant Staphylococcus aureus 1307 assessed as post-antibiotic effect at 10 times MIC pre-exposed to Telavancin for 1 hr by plate counting method. The method, boiled down:
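Direct colony suspensions (~5 × 10^6 CFU/ml) were exposed to 10× MIC for 1 h at 35°C with shaking in Mueller-Hinton broth, then diluted 1:1,000 to remove drug. Viable plate counts were taken before exposure, at 0 h, then every 2 h until turbidity reached McFarland 1. PAE = T − C, the time for counts to rise 1 log10 versus the unexposed control. Two separate experiments were run.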

In assay [9] the test system is Staphylococcus aureus. Briefly: Antimicrobial activity against heterogenous vancomycin-intermediate-, methicillin-resistant Staphylococcus aureus 618 assessed as post-antibiotic effect at 10 times MIC pre-exposed to Telavancin for 1 hr by plate counting method. Summed up: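 Viable plate count method in Mueller-Hinton broth. Direct colony suspension inoculum of about 5 × 10^6 CFU/ml was exposed to 10× MIC for 1 h at 35°C in a shaking water bath, then diluted 1:1,000 to remove drug. Counts were taken before exposure, at 0 h, then every 2 h until McFarland no. 1 turbidity. PAE = T − C, the time to a 1 log10 rise versus an unexposed growth control.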

For assay [10], the system named is Staphylococcus aureus. Briefly: Antimicrobial activity against heterogenous vancomycin-intermediate-, methicillin-resistant Staphylococcus aureus 873 assessed as time required to induce sub-MIC effect at 0.2 times MIC […] by plate counting method. The method, boiled down:
as §2

The subject of assay [11] is Staphylococcus aureus. Briefly: Antimicrobial activity against heterogenous vancomycin-intermediate-, methicillin-resistant Staphylococcus aureus 618 assessed as time required to induce post antibiotic sub-MIC effect at 0.2 times MIC pre-exposed to Telavancin […] by plate counting method. Summed up:
as §4

Assay [12] has as its system Staphylococcus aureus. Briefly: Antimicrobial activity against vancomycin-susceptible-, methicillin-resistant Staphylococcus aureus 1307 assessed as time required to induce post antibiotic sub-MIC effect at 0.4 times MIC […] by plate counting method. The method, boiled down: as §3
Assay [13] deals with Staphylococcus aureus. The assay can be described thus: Antimicrobial activity against vancomycin-susceptible-, methicillin-resistant Staphylococcus aureus 1306 assessed as time required to induce sub-MIC effect at 0.4 times MIC exposed for 2 hrs by plate counting method. Summed up: (§5)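 Sub-MIC effect: cultures not preexposed to drug were diluted and handled as in the PA-SME procedure in Mueller-Hinton broth with final 0.2, 0.3 or 0.4× MIC, plus a drug-free control. Viable plate counts were taken every 2 h until McFarland 1 turbidity. Duration was derived from growth curves. Two experiments were run, each with a new inoculum.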

Assay [14] deals with Staphylococcus aureus. Briefly: Antimicrobial activity against vancomycin-resistant-, methicillin-resistant Staphylococcus aureus 510 assessed as time required to induce sub-MIC effect at 0.2 times MIC exposed for 2 hrs by plate counting method. The method, boiled down: as §5
The subject of assay [15] is Staphylococcus aureus. The assay can be described thus: Antimicrobial activity against vancomycin-susceptible-, methicillin-resistant Staphylococcus aureus 1306 assessed as time required to induce sub-MIC effect at 0.3 times MIC exposed for 2 hrs by plate counting method. Summed up: as §5
Assay [16] has as its system Enterococcus faecalis. The assay can be described thus: Antimicrobial activity against Enterococcus faecalis HMC 571 assessed as time required to induce post antibiotic sub-MIC effect at 0.3 times MIC […] by plate counting method. Summed up: as §1

Compound `CCCCCCCCCCNCCN[C@@]1(C)C[C@H](O[C@H]2[C@H](Oc3c4cc5cc3Oc3ccc(cc3Cl)[C@@H](O)[C@@H](NC(=O)[C@@H](CC(C)C)NC)C(=O)N[C@@H](CC(N)=O)C(=O)N[C@H]5C(=O)N[C@H]3C(=O)N[C@H](C(=O)N[C@H](C(=O)O)c5cc(O)c(CNCP(=O)(O)O)c(O)c5-c5cc3ccc5O)[C@H](O)c3ccc(c(Cl)c3)O4)O[C@H](CO)[C@@H](O)[C@@H]2O)O[C@@H](C)[C@H]1O` [TELAVANCIN] returned an MIC in the assay on Staphylococcus aureus [1] of 0.12 µg/mL (≈ 0.0684 µM). Also, the PAE in the assay with Streptococcus agalactiae [2] is 0.8 h; in the assay with Staphylococcus aureus [3], 0.8 h; in the assay on Staphylococcus aureus [4], 7.7 h; in the assay with Staphylococcus aureus [5], 10 h; in the assay with Streptococcus agalactiae [6], > 10.7 h; with Streptococcus pyogenes it was 6.1 h. Moreover, the PAE in the assay on Enterococcus faecalis [7] was determined as 10.6 h; in the assay with Enterococcus faecium, 7.2 h; in the assay with Staphylococcus aureus [8], 1.1 h; in the assay on Staphylococcus aureus [9], 1.7 h; with Staphylococcus aureus [10] it was 0 h; in the assay on Staphylococcus aureus [11], 5.7 h. Further, the PAE in the assay with Staphylococcus aureus [12] was > 10.5 h; in the assay with Staphylococcus aureus [13], 6 h; with Staphylococcus aureus [14], 1.9 h; in the assay on Staphylococcus aureus [15] it was 5.1 h; with Enterococcus faecalis [16], 7.2 h.
